Here are results for one compound from ChEMBL document CHEMBL4814076, “Discovery of a Potent and Selective Covalent Inhibitor of Bruton's Tyrosine Kinase with Oral Anti-Inflammatory Activity” (ACS Med Chem Lett, 2021).

Series [1] can be described thus: Inhibition of BTK in Wistar rat whole blood assessed as reduction in anti-IgD-induced B220/CD86+ expression incubated for 1 hr followed anti-IgD stimulation and measured after overnight by flow cytometry analysis. It is filed as tissue-based. The note with it: Rattus norvegicus, Blood, 1 h. The gist of the method:
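B-cell activation induced by anti-IgD in rat whole blood, read as B220+CD86+ cells.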
(Flow cytometry measures light scatter and fluorescence of single cells or particles in a stream.)

Series [2] addresses T1, Tyrosine-protein kinase BTK (Homo sapiens, UniProt Q06187). Description: Inhibition of recombinant human BTK using KVEKIGEGTYGVVYK as substrate incubated for 40 mins in presence of [gamma33P]ATP by scintillation counting method.
The target in series [3] is T2, Tyrosine-protein kinase Lck (Homo sapiens, UniProt P06239). Description: Inhibition of recombinant human full length LCK using KVEKIGEGTYGVVYK as substrate incubated for 40 mins in presence of [gamma33P]ATP by scintillation counting method.
Target sequence in this assay (P06239 whole entry): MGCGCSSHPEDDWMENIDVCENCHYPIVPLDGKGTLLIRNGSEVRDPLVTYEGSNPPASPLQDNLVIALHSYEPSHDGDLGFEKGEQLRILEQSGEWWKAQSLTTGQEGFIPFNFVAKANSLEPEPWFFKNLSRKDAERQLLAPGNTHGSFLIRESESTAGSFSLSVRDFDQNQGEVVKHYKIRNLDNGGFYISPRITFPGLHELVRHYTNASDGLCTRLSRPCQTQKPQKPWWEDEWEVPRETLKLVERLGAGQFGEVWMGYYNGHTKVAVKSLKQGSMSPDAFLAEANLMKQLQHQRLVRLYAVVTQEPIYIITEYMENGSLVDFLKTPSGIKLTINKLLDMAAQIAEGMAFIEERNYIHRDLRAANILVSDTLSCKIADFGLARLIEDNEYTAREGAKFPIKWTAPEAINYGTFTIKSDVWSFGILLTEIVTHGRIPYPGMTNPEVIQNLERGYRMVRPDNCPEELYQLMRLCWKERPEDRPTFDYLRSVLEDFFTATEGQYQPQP
The target of series [4] is T3, Tyrosine-protein kinase TXK (Homo sapiens, UniProt P42681).
T3 sequence (P42681 whole entry): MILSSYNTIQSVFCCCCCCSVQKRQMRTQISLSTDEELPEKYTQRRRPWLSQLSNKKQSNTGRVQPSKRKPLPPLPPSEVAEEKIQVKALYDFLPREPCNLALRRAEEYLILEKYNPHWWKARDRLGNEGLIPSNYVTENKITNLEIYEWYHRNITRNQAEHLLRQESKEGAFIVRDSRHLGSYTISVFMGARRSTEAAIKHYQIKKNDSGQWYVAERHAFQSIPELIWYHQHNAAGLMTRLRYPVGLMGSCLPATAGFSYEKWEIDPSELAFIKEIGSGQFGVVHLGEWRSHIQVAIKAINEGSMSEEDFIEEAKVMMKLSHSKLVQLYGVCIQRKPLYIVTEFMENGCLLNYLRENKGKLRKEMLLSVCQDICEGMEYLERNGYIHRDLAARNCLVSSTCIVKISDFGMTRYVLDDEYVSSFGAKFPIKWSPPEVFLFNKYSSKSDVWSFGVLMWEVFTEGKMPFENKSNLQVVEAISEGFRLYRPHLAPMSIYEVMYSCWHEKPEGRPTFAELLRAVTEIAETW
As to the kind of experiment: Inhibition of recombinant human TXK (256 to end residues) using GEEPLYWSFPAKKK as substrate incubated for 40 mins in presence of [gamma33P]ATP by scintillation counting method.

Series [5] addresses Tyrosine-protein kinase Fgr (Homo sapiens, UniProt P09769). Description: Inhibition of recombinant human FGR (2 to end residues) using poly(Glu, Tyr) 4:1 as substrate incubated for 40 mins in presence of [gamma33P]ATP by scintillation counting method.
Series [6] has as its target Serine/threonine-protein kinase B-raf (Homo sapiens, UniProt P15056). Description: Inhibition of recombinant human B-RAF (416 to end residues) using myelin basic protein as substrate incubated for 40 mins in presence of [gamma33P]ATP by scintillation counting method.
The target of series [7] is Proto-oncogene tyrosine-protein kinase Src (Homo sapiens, UniProt P12931). As to the kind of experiment: Inhibition of recombinant human SRC (1 to 530 residues) using GGEEEEYFELVKKKK as substrate incubated for 40 mins in presence of [gamma33P]ATP by scintillation counting method.
Series [8] concerns the target Tyrosine-protein kinase HCK (Homo sapiens, UniProt P08631). As to the kind of experiment: Inhibition of recombinant human HCK (230 to 497 residues) using GGMEDIYFEFMGGKKK as substrate incubated for 40 mins in presence of [gamma33P]ATP by scintillation counting method.
The target of series [9] is T2, Tyrosine-protein kinase Lck. Description: Inhibition of LCK in human CD4+ T-cells assessed as reduction in anti-CD3/anti-CD28 induced IL-2 secretion at 10 uM incubated for 60 mins followed by anti-CD3/anti-CD28 stimulation and measured after 18 hrs by ELISA. It is filed as tissue-based. The following applies: CD4+ve Th, time 19.0 hrs. The gist of the method: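 Anti-CD3/anti-CD28 stimulation of T cells. IL-2 secretion measured with compound tested up to 10 μM. An ITK inhibitor served as positive control.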
Target sequence in this assay (P06239 2-509 limits assumed): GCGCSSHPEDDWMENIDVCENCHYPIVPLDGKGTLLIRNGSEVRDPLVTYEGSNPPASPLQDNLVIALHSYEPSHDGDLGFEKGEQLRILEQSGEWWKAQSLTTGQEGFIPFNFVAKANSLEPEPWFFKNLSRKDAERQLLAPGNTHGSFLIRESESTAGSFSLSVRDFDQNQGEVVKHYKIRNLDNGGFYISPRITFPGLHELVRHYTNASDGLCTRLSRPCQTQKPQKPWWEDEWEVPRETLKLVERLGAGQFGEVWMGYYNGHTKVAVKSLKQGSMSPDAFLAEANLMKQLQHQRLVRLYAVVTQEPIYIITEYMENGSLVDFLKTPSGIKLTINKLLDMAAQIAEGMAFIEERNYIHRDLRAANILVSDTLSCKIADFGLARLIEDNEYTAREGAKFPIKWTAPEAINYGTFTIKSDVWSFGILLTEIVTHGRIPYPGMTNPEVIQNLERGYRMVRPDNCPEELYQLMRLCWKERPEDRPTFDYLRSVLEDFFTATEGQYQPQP
For orientation: ELISA stands for enzyme-linked immunosorbent assay.

Series [10] is described as follows: Volume of distribution at steady state in Sprague-Dawley rat at 5 mg/kg, po or 1 mg/kg, iv measured upto 24 hrs by LC-MS/MS analysis. The note with it: in vivo, read-out: Vdss. It is filed as ADME, organism-based. The method in brief: (§1)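 Rats (nonfasted; IV 1 mg/kg, PO 5 mg/kg) and dogs (fasted; IV 0.5 mg/kg, PO 2.5 mg/kg) dosed from 20% hydroxypropyl-β-cyclodextrin solution.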

Series [11] in a line: Half life in Sprague-Dawley rat at 1 mg/kg, iv measured upto 24 hrs by LC-MS/MS analysis. The note with it: in vivo. It is filed as ADME, organism-based. The gist of the method: as §1
The nature of series [12]: Oral bioavailability in Sprague-Dawley rat at 5 mg/kg measured upto 24 hrs by LC-MS/MS analysis. It is filed as ADME, organism-based. The following applies: in vivo.
The nature of series [13]: Cmax in Sprague-Dawley rat at 5 mg/kg, po measured upto 24 hrs by LC-MS/MS analysis. The following applies: in vivo. Details: route oral, dose 5 mg/kg, time <=24. It is filed as ADME, organism-based. The method in brief:
as §1

Series [14] is described as follows: Clearance in Beagle dog at 2.5 mg/kg, po or 0.5 mg/kg, iv measured upto 24 hrs by LC-MS/MS analysis. It is filed as ADME, organism-based, Canis lupus familiaris. The note with it: in vivo. The gist of the method: as §1
A short description of series [15]: Half life in Beagle dog at 0.5 mg/kg, iv measured upto 24 hrs by LC-MS/MS analysis. It is filed as ADME, organism-based, Canis lupus familiaris. The note with it: in vivo. The method in brief: as §1
Series [16] is described as follows: Oral bioavailability in Beagle dog at 2.5 mg/kg measured upto 24 hrs by LC-MS/MS analysis. It is filed as ADME, organism-based, Canis lupus familiaris. The note with it: in vivo. The method in brief: as §1
Series [17] can be described thus: Cmax in Beagle dog at 2.5 mg/kg, po measured upto 24 hrs by LC-MS/MS analysis. Details: route oral, dose 2.5 mg/kg, time <=24. The note with it: in vivo. It is filed as ADME, organism-based, Canis lupus familiaris. The gist of the method:
as §1

A short description of series [18]: Tmax in Beagle dog at 2.5 mg/kg, po measured upto 24 hrs by LC-MS/MS analysis. It is filed as ADME, organism-based, Canis lupus familiaris. The following applies: in vivo. The method in brief:
as §1

The nature of series [19]: In vivo protein occupancy at BTK in Wistar rat at 3 mg/kg, po measured after 24 hrs by ELISA relative to control. It is filed as functional. The method in brief: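 Single oral dose of 3 mg/kg in rats. BTK occupancy compared with plasma concentration over time out to 48 h.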
In the next series the test system is Rattus norvegicus. Description: Antiinflammatory activity in po dosed Wistar rat model of type-2 collagen/incomplete freund's adjuvant-induced arthritis assessed as reduction in paw inflammation administered once daily on day 9 post type-2 collagen/incomplete freund's adjuvant stimulation and treated until day 16. It is filed as functional, organism-based. The following applies: dose 1-30 mg/kg, time 8.0 day. The gist of the method: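 Arthritis induced in female Wistar rats by collagen injection on day 0 and day 7. Compound given orally once daily from day 9 through day 16. Hind paw inflammation scored. Anti-TNFα comparator dosed at 10 mg/kg every other day.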

Series [20] concerns the target T1, Tyrosine-protein kinase BTK. Description: Irreversible covalent inhibition of recombinant unphosphorylated human GST-tagged BTK kinase domain (389 to 659 residues) expressed in insect cells assessed as protein-compound adduct formation under native conditions by HPLC analysis. The gist of the method: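 BTK protein incubated with compound. Adduct mass measured under denaturing and nondenaturing conditions.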

Series [21] shares this target. Description: Inhibition of BTK in human whole blood assessed as inhibition of IgM-induced B-cell activation. It is filed as tissue-based.

Active and inactive are the calls of the source. The rule behind the calls is not given here.

T1 sequence (Q06187 whole entry): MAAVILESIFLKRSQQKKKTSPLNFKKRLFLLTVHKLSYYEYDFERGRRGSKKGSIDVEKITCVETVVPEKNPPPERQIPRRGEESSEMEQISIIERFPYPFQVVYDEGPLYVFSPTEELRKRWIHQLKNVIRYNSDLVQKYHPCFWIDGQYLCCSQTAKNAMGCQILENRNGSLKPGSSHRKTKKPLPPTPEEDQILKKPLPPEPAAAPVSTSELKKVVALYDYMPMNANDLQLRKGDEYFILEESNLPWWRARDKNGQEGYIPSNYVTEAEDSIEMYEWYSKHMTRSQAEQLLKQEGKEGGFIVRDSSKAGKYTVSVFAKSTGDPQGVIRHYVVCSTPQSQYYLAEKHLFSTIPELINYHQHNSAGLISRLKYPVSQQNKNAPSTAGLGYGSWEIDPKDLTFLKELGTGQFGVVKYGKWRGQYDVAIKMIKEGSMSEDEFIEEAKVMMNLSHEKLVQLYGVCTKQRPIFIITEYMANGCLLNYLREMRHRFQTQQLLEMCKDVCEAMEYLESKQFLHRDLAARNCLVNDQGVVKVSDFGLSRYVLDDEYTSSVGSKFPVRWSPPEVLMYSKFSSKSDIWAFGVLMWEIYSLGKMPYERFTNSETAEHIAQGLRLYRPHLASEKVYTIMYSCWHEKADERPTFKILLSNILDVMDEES
Serine/threonine-protein kinase B-raf, sequence (P15056 whole entry, the tested form may be a part): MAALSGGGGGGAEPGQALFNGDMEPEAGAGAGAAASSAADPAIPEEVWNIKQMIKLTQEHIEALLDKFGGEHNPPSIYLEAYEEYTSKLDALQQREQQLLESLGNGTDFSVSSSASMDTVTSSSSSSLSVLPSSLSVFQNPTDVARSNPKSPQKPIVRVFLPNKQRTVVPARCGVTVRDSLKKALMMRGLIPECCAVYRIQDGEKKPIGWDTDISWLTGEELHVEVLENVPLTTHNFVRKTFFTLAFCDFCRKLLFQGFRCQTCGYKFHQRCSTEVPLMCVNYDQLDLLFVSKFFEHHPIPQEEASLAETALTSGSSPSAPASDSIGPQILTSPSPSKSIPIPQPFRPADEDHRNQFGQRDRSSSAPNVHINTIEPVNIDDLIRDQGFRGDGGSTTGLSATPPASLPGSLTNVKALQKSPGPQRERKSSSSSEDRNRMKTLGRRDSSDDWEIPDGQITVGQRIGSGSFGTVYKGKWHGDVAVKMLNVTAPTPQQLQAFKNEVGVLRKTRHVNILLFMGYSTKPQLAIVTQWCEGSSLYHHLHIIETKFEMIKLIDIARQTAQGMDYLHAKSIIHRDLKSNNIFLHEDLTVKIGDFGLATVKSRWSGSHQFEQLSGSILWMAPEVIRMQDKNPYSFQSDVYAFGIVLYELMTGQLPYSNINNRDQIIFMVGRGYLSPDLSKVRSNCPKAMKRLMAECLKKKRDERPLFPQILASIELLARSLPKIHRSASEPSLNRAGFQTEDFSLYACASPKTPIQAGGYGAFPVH
Tyrosine-protein kinase HCK, sequence (P08631 whole entry, the tested form may be a part): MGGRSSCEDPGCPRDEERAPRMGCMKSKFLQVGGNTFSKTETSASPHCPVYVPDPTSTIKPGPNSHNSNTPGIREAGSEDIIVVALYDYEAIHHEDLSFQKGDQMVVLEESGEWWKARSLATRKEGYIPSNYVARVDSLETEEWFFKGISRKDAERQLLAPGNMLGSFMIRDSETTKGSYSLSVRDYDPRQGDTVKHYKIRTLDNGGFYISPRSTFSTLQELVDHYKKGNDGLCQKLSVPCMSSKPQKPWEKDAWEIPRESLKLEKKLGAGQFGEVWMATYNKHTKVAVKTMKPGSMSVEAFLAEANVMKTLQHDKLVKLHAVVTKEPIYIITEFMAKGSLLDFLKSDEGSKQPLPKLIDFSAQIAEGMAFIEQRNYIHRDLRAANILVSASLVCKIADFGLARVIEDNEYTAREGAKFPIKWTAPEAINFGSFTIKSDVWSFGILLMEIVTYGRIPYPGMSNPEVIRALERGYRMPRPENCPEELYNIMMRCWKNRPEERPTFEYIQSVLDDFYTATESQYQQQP
Tyrosine-protein kinase Fgr, sequence (P09769 whole entry): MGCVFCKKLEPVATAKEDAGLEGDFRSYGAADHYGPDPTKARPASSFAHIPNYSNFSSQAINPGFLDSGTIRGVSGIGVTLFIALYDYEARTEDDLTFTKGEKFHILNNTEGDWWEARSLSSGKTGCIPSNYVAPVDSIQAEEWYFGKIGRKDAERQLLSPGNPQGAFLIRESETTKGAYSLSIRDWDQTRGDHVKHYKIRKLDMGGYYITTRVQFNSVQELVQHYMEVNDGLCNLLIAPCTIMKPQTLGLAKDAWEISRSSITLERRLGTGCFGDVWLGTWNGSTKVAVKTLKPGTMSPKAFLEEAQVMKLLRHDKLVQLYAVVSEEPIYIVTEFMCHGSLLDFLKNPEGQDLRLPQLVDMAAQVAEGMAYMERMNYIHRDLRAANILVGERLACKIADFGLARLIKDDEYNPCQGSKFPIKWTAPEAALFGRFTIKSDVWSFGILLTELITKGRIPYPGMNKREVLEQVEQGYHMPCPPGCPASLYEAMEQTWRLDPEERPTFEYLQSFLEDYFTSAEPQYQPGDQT
Proto-oncogene tyrosine-protein kinase Src, sequence (P12931 2-536 limits assumed): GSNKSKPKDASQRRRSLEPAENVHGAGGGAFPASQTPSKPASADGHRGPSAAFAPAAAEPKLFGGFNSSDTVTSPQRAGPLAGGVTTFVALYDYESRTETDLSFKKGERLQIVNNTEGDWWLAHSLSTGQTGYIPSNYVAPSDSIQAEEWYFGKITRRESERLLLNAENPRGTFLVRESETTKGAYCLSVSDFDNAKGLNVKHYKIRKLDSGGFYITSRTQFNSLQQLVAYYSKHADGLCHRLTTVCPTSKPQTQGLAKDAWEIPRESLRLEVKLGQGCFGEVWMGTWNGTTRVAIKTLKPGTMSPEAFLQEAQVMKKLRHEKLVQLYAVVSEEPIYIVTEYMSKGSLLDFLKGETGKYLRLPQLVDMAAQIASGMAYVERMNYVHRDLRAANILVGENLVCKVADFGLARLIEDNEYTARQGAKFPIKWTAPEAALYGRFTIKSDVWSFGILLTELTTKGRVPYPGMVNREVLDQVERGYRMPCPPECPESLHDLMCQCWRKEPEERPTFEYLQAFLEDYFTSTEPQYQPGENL

On to `C=CC(=O)N1CC[C@@H](NC(=O)c2sc3nccc4c3c2NC(=O)N4c2ccc(Oc3ccccc3)cc2C)C1`, for which the IC50 (in general, the concentration at which inhibition is half-maximal) in series [1] is 130 nM; in series [2], 142 nM; in series [3], 130 nM; in series [4], 1770 nM; in series [5], 4760 nM; in [6] it was 7840 nM. Also, the figures for the IC50 in series [7], in [8] and in series [21] were 3490 nM, above 30000 nM and 84 nM, respectively. Moreover, the inhibition result in series [9] is “inactive”. In addition, the Vd in [10] came out at 1 L/kg. The half-life (usually how long it takes for the measured level to halve) in [11] is 18 min; in series [15], 114 min. Also, the bioavailability (in general, the share of a dose that reaches the circulation, judged against a reference dose that is usually intravenous) stood at 29.7% in [12] and 68% in series [16]. Further, the peak concentration (Cmax) (commonly the highest concentration seen after dosing) in series [13] was 600 nM; in series [17] it was 1500 nM. Besides, the clearance in series [14] stood at 8 mL/min/kg. Moreover, the Tmax (as a rule, the time at which the peak concentration occurs) in series [18] is 48 min. The Activity in series [19] is 70%; in the series with Rattus norvegicus, “Dose-Dependent Effect”. For the same compound, the inhibition entry in series [20] is “Active”.
